Assay results from ChEMBL document CHEMBL4406794, “N-(7-Cyano-6-(4-fluoro-3-(2-(3-(trifluoromethyl)phenyl)acetamido)phenoxy)benzo[d]thiazol-2-yl)cyclopropanecarboxamide (TAK-632) Analogues as Novel Necroptosis Inhibitors by Targeting Receptor-Interacting Protein Kinase 3 (RIPK3): Synthesis, Structure-Activity Relationships, and in Vivo Efficacy” (J Med Chem, 2019).
Active and inactive are the calls of the source. No cut-off for these calls is given here.

Columns and labels:
[1] = molecular target: T1, Receptor-interacting serine/threonine-protein kinase 1 (Homo sapiens, UniProt Q13546); experiment: Binding affinity to wild-type human partial length RIPK1 (M1 to K305 residues) expressed in bacterial expression system after 1 hr by quantitative PCR based KINOMEscan assay
T1 sequence (Q13546 whole entry): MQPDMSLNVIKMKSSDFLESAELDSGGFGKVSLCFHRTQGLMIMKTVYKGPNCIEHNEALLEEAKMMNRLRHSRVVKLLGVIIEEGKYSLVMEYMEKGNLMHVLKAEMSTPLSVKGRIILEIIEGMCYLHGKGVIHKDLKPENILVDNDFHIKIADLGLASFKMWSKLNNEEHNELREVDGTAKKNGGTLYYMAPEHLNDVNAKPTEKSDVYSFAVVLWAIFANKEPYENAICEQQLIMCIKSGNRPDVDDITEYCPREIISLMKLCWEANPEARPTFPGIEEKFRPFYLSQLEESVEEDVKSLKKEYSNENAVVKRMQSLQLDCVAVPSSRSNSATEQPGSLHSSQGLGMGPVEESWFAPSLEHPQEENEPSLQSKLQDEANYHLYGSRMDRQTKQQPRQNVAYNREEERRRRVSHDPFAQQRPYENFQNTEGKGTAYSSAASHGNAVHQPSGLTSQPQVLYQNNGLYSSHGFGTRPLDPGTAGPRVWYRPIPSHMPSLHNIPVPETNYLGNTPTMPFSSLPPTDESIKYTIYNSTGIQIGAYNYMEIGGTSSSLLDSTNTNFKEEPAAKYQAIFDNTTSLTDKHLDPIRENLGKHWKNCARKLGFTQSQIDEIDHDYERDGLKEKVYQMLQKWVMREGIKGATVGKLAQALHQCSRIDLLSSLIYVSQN
Method in brief: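 KINOMEscan competition binding. Bound kinase eluted with 0.5 μM nonbiotinylated ligand for 30 min and quantified by qPCR. Duplicates averaged.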

[2] = Cytotoxicity against human HT-29 cells measured after 12 hrs by CellTiter-Glo Luminescent assay; format: cell-based
[3] = molecular target: Serine/threonine-protein kinase B-raf (Homo sapiens) (UniProt P15056); experiment: Inhibition of wild-type human partial length BRAF (S429 to E741 residues) expressed in mammalian expression system assessed as enzyme remaining activity at 1000 nM by Kinomescan method relative to control
Serine/threonine-protein kinase B-raf (Homo sapiens), sequence (P15056 whole entry, the tested form may be a part): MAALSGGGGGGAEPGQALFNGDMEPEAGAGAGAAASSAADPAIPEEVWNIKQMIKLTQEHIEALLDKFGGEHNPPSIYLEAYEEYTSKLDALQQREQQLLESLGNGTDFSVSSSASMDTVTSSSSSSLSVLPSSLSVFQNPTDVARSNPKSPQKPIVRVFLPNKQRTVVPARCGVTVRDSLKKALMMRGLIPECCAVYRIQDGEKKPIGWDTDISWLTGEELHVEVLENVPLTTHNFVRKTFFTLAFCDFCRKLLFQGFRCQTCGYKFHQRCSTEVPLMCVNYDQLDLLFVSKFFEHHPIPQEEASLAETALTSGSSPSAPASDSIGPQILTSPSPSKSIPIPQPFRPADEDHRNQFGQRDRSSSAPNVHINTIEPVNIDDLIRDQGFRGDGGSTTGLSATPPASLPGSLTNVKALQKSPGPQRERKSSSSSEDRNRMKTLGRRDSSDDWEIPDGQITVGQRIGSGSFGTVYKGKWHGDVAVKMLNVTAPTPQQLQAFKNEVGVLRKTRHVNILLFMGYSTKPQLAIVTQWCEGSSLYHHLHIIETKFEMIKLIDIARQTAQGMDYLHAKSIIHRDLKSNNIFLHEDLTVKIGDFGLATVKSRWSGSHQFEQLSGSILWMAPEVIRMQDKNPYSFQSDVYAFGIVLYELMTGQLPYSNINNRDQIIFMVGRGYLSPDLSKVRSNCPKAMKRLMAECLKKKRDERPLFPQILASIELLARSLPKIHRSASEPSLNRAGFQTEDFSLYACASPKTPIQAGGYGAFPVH

[4] = molecular target: Vascular endothelial growth factor receptor 2 (Homo sapiens) (UniProt P35968); experiment: Inhibition of wild-type human partial length VEGFR2 (R787 to P1253 residues) expressed in mammalian expression system assessed as enzyme remaining activity at 1000 nM by Kinomescan method relative to control
Vascular endothelial growth factor receptor 2 (Homo sapiens), sequence (P35968 whole entry, the tested form may be a part): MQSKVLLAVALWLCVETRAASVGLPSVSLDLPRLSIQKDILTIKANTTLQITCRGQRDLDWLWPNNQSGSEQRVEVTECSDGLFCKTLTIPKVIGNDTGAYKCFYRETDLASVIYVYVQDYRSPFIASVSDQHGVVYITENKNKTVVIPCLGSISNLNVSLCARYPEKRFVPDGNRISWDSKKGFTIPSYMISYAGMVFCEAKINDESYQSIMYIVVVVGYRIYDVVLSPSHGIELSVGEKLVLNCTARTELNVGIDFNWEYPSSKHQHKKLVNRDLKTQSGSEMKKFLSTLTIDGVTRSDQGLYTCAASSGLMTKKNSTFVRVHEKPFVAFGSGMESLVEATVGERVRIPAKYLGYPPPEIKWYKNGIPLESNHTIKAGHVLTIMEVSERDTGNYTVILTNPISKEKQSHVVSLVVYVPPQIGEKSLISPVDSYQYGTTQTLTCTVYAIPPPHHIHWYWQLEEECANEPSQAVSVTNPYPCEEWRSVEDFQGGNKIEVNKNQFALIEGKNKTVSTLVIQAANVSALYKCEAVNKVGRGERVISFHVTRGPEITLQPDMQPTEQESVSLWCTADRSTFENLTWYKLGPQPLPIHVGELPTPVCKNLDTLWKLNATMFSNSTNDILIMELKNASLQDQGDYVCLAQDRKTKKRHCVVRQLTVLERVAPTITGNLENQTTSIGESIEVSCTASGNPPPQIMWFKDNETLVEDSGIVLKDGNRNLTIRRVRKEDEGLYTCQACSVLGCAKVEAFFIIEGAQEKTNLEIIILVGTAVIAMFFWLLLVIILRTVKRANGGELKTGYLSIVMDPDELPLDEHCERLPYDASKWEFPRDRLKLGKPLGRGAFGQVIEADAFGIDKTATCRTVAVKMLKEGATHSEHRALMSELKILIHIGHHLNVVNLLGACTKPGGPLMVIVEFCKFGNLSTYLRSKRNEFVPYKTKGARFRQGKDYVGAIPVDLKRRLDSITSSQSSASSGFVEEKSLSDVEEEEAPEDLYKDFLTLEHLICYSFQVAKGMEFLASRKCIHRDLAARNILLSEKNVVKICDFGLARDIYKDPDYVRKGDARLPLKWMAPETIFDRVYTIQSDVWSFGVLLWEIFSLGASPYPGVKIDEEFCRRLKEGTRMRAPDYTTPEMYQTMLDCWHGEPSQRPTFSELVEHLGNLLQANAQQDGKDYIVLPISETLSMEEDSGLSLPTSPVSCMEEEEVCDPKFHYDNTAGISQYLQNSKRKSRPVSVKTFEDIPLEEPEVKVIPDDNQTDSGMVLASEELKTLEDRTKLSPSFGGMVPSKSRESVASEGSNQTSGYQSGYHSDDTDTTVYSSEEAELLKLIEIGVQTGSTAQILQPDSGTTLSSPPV

[5] = molecular target: Dual specificity mitogen-activated protein kinase kinase 1 (Homo sapiens) (UniProt Q02750); experiment: Inhibition of wild-type human full length MEK1 (M1 to V393 residues) expressed in mammalian expression system assessed as enzyme remaining activity at 1000 nM by Kinomescan method relative to control
Dual specificity mitogen-activated protein kinase kinase 1 (Homo sapiens), sequence (Q02750 whole entry, the tested form may be a part): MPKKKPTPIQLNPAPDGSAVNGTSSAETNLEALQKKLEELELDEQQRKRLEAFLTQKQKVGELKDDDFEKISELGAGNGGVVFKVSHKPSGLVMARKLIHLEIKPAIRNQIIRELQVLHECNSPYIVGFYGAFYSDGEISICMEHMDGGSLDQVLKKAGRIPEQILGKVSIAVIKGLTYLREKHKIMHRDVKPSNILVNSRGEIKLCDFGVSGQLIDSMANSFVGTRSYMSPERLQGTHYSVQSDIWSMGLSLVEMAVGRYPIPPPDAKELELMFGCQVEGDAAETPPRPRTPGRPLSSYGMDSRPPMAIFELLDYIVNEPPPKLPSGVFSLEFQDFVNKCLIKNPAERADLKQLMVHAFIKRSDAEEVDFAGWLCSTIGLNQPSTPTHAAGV

[6] = molecular target: Mitogen-activated protein kinase 14 (Homo sapiens) (UniProt Q16539); experiment: Inhibition of wild-type human full length p38-alpha (M1 to S360 residues) expressed in bacterial expression system assessed as enzyme remaining activity at 1000 nM by Kinomescan method relative to control
[7] = molecular target: Inhibitor of nuclear factor kappa-B kinase subunit alpha (Homo sapiens) (UniProt O15111); experiment: Inhibition of wild-type human full length IKK-alpha (M1 to E745 residues) expressed in mammalian expression system assessed as enzyme remaining activity at 1000 nM by Kinomescan method relative to control
Inhibitor of nuclear factor kappa-B kinase subunit alpha (Homo sapiens), sequence (O15111 whole entry, the tested form may be a part): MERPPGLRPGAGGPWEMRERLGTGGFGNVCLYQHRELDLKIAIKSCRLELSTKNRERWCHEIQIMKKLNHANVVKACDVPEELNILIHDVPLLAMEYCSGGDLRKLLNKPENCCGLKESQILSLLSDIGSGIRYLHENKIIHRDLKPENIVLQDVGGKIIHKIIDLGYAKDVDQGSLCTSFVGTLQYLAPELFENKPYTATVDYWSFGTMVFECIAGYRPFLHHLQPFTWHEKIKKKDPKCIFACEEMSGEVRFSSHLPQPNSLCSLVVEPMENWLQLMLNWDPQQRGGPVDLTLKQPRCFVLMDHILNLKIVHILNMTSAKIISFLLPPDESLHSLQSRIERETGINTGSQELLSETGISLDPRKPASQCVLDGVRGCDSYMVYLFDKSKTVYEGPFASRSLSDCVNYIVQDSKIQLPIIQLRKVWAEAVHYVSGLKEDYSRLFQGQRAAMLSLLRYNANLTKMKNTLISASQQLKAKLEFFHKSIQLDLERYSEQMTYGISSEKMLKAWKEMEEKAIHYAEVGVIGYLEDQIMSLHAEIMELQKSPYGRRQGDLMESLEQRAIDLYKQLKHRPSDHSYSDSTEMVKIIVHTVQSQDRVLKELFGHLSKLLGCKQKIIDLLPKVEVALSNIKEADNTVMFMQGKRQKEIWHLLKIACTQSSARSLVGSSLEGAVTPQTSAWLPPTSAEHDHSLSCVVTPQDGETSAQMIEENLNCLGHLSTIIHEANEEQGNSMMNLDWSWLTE

[8] = molecular target: Platelet-derived growth factor receptor beta (Homo sapiens) (UniProt P09619); experiment: Inhibition of wild-type human partial length PDGFRB (V582 to Y1009 residues) expressed in bacterial expression system assessed as enzyme remaining activity at 1000 nM by Kinomescan method relative to control
Platelet-derived growth factor receptor beta (Homo sapiens), sequence (P09619 whole entry, the tested form may be a part): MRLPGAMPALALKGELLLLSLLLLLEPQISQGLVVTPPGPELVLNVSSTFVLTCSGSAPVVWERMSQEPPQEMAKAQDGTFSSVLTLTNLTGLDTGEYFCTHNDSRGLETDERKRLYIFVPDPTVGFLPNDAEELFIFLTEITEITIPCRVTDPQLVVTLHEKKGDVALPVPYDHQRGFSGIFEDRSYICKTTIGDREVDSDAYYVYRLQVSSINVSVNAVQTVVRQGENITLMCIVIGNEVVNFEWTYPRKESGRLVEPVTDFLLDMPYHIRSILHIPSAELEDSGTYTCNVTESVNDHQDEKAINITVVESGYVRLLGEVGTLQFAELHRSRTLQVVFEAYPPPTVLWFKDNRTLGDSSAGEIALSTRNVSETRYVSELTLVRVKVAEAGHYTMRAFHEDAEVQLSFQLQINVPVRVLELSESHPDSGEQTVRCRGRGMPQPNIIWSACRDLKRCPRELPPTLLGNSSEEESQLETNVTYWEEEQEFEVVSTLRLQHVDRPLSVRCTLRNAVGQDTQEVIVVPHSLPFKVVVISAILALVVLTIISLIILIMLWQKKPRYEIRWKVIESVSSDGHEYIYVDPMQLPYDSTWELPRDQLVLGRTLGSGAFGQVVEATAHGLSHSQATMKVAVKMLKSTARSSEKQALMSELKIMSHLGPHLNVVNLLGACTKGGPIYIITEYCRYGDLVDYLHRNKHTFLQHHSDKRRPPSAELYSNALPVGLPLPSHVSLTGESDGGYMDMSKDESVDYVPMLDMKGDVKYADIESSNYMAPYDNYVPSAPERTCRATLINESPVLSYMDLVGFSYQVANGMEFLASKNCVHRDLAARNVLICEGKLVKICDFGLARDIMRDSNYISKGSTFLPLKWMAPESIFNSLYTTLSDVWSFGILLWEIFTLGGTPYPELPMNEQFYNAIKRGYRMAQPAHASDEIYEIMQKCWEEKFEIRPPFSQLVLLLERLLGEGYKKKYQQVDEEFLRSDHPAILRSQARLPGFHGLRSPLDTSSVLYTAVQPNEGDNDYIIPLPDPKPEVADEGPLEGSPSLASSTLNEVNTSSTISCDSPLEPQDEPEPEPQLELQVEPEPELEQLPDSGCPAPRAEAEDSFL

[9] = system: HT-29; experiment: Effect on TNFalpha/cycloheximide-induced apoptosis in human HT-29 cells at 3 uM treated prior to TNFalpha/cycloheximide stimulation and measured after 20 hrs by cell-Titer Glo luminescent cell viability assay; format: cell-based; settings: ht-29, 20 h
Method in brief: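 HT-29 cells pretreated with compound at 3 μM or DMSO, then given TNF-α 20 ng/mL with either cycloheximide 5 μg/mL (TC) or Smac mimetic 10 nM (TS) for 20 h. Viability read by CellTiter-Glo luminescence.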

[10] = system: L929; experiment: Cytoprotection against TNFalpha/Z-VAD-fmk-induced necroptosis in mouse L929 cells at 0.01 to 1 uM treated prior to TNFalpha/Z-VAD-fmk stimulation and measured after 4 hrs by cell-Titer Glo luminescent cell viability assay; format: functional, cell-based
Method in brief: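 Mouse L929 cells (DMEM, 10% FBS) pretreated with compound at the indicated concentrations, then given mouse TNF-α 20 ng/mL and z-VAD-fmk 20 μM for 4 h. Viability read by CellTiter-Glo luminescence.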

[11] = molecular target: Receptor-interacting serine/threonine-protein kinase 3 (Homo sapiens, UniProt Q9Y572); experiment: Inhibition of RIPK3 phosphorylation in TNFalpha/smac mimetic/Z-VAD-fmk stimulated human HT-29 cells at 1 uM treated prior to TNFalpha/smac mimetic/Z-VAD-fmk stimulation and measured after 2 to 4 hrs by SDS-PAGE based immunoblot assay; format: cell-based
Receptor-interacting serine/threonine-protein kinase 3, sequence (Q9Y572 whole entry, looked up): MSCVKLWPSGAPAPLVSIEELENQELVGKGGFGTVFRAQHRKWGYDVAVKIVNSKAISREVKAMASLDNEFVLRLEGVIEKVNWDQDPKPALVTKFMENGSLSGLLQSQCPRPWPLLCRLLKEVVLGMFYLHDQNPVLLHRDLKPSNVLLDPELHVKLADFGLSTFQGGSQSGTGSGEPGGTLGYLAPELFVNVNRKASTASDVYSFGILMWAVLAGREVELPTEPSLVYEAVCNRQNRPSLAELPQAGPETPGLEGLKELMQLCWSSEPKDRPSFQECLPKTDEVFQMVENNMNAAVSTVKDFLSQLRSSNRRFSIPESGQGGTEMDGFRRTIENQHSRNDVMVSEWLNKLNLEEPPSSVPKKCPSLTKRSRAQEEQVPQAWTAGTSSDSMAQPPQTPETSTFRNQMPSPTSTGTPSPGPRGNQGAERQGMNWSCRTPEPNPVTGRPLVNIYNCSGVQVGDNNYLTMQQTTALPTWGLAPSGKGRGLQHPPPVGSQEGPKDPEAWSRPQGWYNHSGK

[12] = system: Mus musculus; experiment: (§1) Protection against TNFalpha/Z-VAD-fmk-induced C57BL/6J mouse model of systemic inflammatory response syndrome assessed as increase in body temperature at 5 to 50 mg/kg, po administered via gavage 2 hrs prior to Z-VAD-fmk addition for 15 mins followed by TNFalpha stimulation for 1 hr and subsequent Z-VAD-fmk addition meaured up to 50 hrs post TNFalpha stimulation by electric thermometer; format: functional, organism-based
Method in brief: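 Female C57BL/6 mice, fasted overnight, n=10 per group. Compound given by oral gavage at 5, 25 or 50 mg/kg 2 h before TNF. z-VAD-fmk 180 µg i.p., then 15 min later mTNF-α 400 µg/kg i.v. in endotoxin-free PBS, then a further 70 µg z-VAD-fmk i.p. 1 h later. Body temperature and survival followed, compared with vehicle by one-way ANOVA.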

[13] = Apparent volume of distribution at steady state in Sprague-Dawley rat at 1 mg/kg, iv by LC-tandem mass spectrometry analysis; format: ADME, organism-based; settings: in vivo, read-out: Vdss(app)
Method in brief: (§2)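 Male Sprague-Dawley rats dosed once i.v. at 1 mg/kg or intragastrically at 5 mg/kg. Compound dissolved in 5% DMSO, 10% Tween 80, 75% physiological saline at 0.2 and 1 mg/mL. Blood taken at several time points, plasma spun at 4 °C, stored at -80 °C, assayed by LC/MS/MS. Parameters from individual animals by noncompartmental analysis.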

[14] = Oral bioavailability in Sprague-Dawley rat at 5 mg/kg by LC-tandem mass spectrometry analysis; format: ADME, organism-based; settings: in vivo; method in brief: as §2
[15] = system: Mus musculus; experiment: as §1, with “syndrome” for “syndrome assessed as increase in body temperature”, “5” for “5 to 50”, “relative to control” for “by electric thermometer”; format: functional
Method in brief: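 Overnight-fasted C57BL/6 female mice, n=10 per group. Test compound was given by oral gavage 2 h before mTNF-α. z-VAD-fmk (180 µg) was injected ip, then 15 min later mTNF-α in endotoxin-free PBS was injected iv (400 µg/kg). A second z-VAD-fmk dose (70 µg) was given ip 1 h after TNF. Body temperature and survival were followed against vehicle. One-way ANOVA was used.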

Q: Which Kd [1] does the source give for O=C(Nc1cccc(Br)c1)Nc1cc(Oc2ccc3nc(NC(=O)C4CC4)sc3c2)ccc1F here?
A: Its Kd is > 5 µM.

Q: What about the CC50 at 12 h [2] of the same compound?
A: Its CC50 at 12 h is > 50 µM.

Q: What about the Activity [3] of the same compound?
A: Its Activity is 3.6%.

Q: What about the Activity [4] of the same compound?
A: Its Activity is 2.8%.

Q: And the Activity [5]?
A: Its Activity is 100%.

Q: And the Activity [6]?
A: The Activity was 23%.

Q: What about the Activity [7] of the same compound?
A: The Activity was 100%.

Q: What about the Activity [8] of the same compound?
A: Its Activity is 0%.

Q: What about the Activity [9] of the same compound?
A: The Activity was “Non-Toxic”.

Q: And the Activity [10]?
A: Its Activity is “Active”.

Q: And the inhibition [11]?
A: The inhibition was “Active”.

Q: What about the Activity [12] of the same compound?
A: Its Activity is “Active”.

Q: What about the Vd [13] of the same compound?
A: Its Vd is 3.49 L/kg.

Q: What about the bioavailability [14] of the same compound?
A: Its bioavailability is 25.2%.

Q: And the Activity [15]?
A: Its Activity is 90%.
